Experiments:
Type in all cases: cell-based
[1] = target: T1, Ras guanyl-releasing protein 3 (Homo sapiens, UniProt Q8IV61); experiment: Activation of GFP-tagged RasGRP3 (unknown origin) expressed in HEK293 cells after 30 mins by immunoblot method
T1 sequence (Q8IV61 whole entry): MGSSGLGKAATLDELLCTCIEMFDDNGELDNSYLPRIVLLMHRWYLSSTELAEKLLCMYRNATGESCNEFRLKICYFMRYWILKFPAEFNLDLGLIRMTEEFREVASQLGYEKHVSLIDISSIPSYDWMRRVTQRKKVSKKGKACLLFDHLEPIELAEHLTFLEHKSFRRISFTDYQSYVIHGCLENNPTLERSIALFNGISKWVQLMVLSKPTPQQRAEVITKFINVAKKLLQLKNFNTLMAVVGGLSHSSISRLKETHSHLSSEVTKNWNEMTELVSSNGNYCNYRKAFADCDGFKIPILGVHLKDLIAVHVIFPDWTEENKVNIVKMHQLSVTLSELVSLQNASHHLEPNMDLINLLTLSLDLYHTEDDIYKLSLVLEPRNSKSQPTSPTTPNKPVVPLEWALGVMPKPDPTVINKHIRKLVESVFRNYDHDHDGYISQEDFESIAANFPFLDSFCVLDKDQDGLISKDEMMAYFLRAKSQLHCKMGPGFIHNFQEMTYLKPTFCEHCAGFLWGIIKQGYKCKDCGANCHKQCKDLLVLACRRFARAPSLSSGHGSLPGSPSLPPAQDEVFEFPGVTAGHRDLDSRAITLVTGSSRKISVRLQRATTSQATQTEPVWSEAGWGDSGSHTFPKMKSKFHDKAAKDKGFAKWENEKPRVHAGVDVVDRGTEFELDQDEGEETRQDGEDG
Procedure, shortened: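 HEK293 cells grown in EMEM + 10% FBS, transfected after 48 h with GFP-RasGRP3 (Lipofectamine Plus). Treated 30 min at 37 °C, 5% CO2, with half-log increasing concentrations up to 10 µM, 1000 nM PMA or DMSO. Active Ras pulled down from lysates on Raf1-RBD agarose (60 min, 4 °C), immunoblotted with anti-Pan-Ras. Band intensity normalised to 1000 nM PMA. EC50 is the mean of n = 3.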

[2] = target: Protein kinase C delta type (Homo sapiens, UniProt Q05655); experiment: Activation of PKCdelta (unknown origin) expressed in HEK293 cells harboring GFP-tagged RasGRP3 assessed as phosphorylation at ser299 residues after 30 mins by immunoblot method
Chain of Protein kinase C delta type (Q05655 whole entry): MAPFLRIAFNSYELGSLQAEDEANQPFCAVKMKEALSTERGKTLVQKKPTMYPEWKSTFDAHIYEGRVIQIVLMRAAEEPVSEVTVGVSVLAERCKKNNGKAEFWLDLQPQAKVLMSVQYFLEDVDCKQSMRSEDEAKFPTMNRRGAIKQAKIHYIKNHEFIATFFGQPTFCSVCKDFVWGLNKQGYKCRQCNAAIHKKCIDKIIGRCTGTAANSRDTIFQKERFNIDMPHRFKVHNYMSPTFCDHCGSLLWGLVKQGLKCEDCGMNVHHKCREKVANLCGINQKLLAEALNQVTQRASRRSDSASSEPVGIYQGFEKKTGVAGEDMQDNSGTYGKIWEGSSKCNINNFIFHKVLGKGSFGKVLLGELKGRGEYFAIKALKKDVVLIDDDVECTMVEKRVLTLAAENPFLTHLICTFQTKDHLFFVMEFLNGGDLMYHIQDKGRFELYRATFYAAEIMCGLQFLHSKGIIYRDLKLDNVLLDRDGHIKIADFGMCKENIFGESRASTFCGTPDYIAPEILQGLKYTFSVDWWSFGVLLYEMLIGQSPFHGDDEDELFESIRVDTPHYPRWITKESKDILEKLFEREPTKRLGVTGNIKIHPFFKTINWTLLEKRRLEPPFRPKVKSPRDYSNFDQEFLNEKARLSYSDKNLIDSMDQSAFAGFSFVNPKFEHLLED
Procedure, shortened: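 Cells are GFP-RasGRP3-transfected HEK293, grown in EMEM + 10% FBS. Exposed 30 min at 37 °C, 5% CO2, to half-log concentrations up to 10 µM, 1000 nM PMA or DMSO. Lysed in RIPA with protease and phosphatase inhibitors. 50 µg protein run on 10% SDS-PAGE and blotted for phospho-PKCδ S299; anti-GFP used as loading control. Signal normalised to 1000 nM PMA. EC50 is the mean of n = 3.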

[3] = species: Homo sapiens; experiment: Selectivity ratio of EC50 for PKCdelta (unknown origin) expressed in HEK293 cells harboring GFP-tagged RasGRP3 to EC50 for GFP-tagged RasGRP3 (unknown origin) expressed in HEK293 cells
Procedure, shortened: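 One EC50 comes from PKCδ S299 phosphorylation on immunoblot, the other from Ras-GTP pulled down on Raf1-RBD. Both signals normalised to 1000 nM PMA. EC50s above 10 µM are extrapolated.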

Question: What does the source list for CCCCCCCCCCCCCC(=O)O[C@@H]1[C@@H](C)[C@@]2(O)[C@@H](C=C(CO)C[C@]3(O)C(=O)C(C)=C[C@@H]23)[C@@H]2C(C)(C)[C@]12OC(C)=O [PHORBOL MYRISTATE ACETATE]?
Answer: EC50 [1]: 82 nM; EC50 [2]: 290 nM; Ratio EC50 [3]: 3.5

From ChEMBL document CHEMBL4130626, “α-Arylidene Diacylglycerol-Lactones (DAG-Lactones) as Selective Ras Guanine-Releasing Protein 3 (RasGRP3) Ligands” (J Med Chem, 2018)
